According to ChEMBL document CHEMBL4689842, “EUbOPEN Chemogenomics Library wave 1” (2021):

Key:
Format in all cases: toxicity, cell-based
[1] = system: HEK-293T; experiment: Incucyte cell viability with HEK293T; conditions: human, 10 µM, compound concentration 10 uM; further: filed as whole numbers so only -1 and 0 and 1 occur
[2] = system: Fibroblast; experiment: Incucyte cell viability with human fibroblast; conditions: 10 µM, compound concentration 10 uM; further: filed as whole numbers so only -1 and 0 and 1 occur
[3] = system: U2OS; experiment: Incucyte cell viability with U2OS; conditions: human, 10 µM, compound concentration 10 uM; further: filed as whole numbers so only -1 and 0 and 1 occur
[4] = system: Fibroblast; experiment: Multiplex assay against human fibroblast
Procedure, shortened: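 Live cells were stained at seeding with Hoechst33342, BioTracker Green Microtubule Cytoskeleton Dye, MitoTracker Red and Annexin V Alexa Fluor 680. Following compound addition, they were imaged on a CQ1 microscope at 37°C and 5% CO2 and gated by CellPathfinder machine learning into Hoechst high-intensity objects or normal cells, with normal cells split into healthy, pyknosed or fragmented nuclei and pyknosed cells into mitotic or apoptotic. Tubulin, mitochondrial-mass and membrane-permeability phenotypes are per cents of healthy-nucleus cells.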

[5] = 6 h, replicate number 1, timepoint 6 hours
[6] = 12 h, replicate number 1, timepoint 12 hours
[7] = 18 h, replicate number 1, timepoint 18 hours
[8] = 24 h, replicate number 1, timepoint 24 hours
[9] = 12 h, 1 µM, compound concentration 1 uM, replicate 1
[10] = 12 h, 1 µM, compound concentration 1 uM, replicate 2
[11] = 12 h, 10 µM, compound concentration 10 uM, replicate 1
[12] = 12 h, 10 µM, compound concentration 10 uM, replicate 2
[13] = 24 h, 1 µM, compound concentration 1 uM, replicate 1
[14] = 24 h, 1 µM, compound concentration 1 uM, replicate 2
[15] = 24 h, 10 µM, compound concentration 10 uM, replicate 1
[16] = 24 h, 10 µM, compound concentration 10 uM, replicate 2
[17] = 48 h, 1 µM, compound concentration 1 uM, replicate 1
[18] = 48 h, 1 µM, compound concentration 1 uM, replicate 2
[19] = 48 h, 10 µM, compound concentration 10 uM, replicate 1
[20] = 48 h, 10 µM, compound concentration 10 uM, replicate 2

Oc1cccc(-c2nc(N3CCOCC3)c3oc4ncccc4c3n2)c1 [PI-103]
Growth Rate [1, 5]: 0 | Growth Rate [1, 6]: 0 | Growth Rate [1, 7]: 0 | Growth Rate [1, 8]: 0 | Growth Rate ([2]; 0 h, replicate number 2, timepoint 0 hours): 0 | Growth Rate [2, 5]: 0 | Growth Rate [2, 6]: 0 | Growth Rate [2, 7]: 0 | Growth Rate [2, 8]: 0 | Growth Rate ([3]; 0 h, replicate number 1, timepoint 0 hours): 0 | Growth Rate [3, 5]: 1 | Growth Rate [3, 6]: 1 | Growth Rate [3, 7]: 0 | Growth Rate ([3]; 18 h, replicate number 2, timepoint 18 hours): 1 | Growth Rate [3, 8]: 0 | Growth Rate ([3]; 24 h, replicate number 2, timepoint 24 hours): 1 | Population Apoptotic (%) [4, 9]: 64% | Population Fragmented Nuclei (%) [4, 9]: 32% | Population Healthy Nuclei (%) [4, 9]: 39% | Population Hoechst High Intensity Objects (%) [4, 9]: 12% | Population Membrane Permeable-Phenotype (%) [4, 9]: 14% | Population Mitochondria Different-Phenotype (%) [4, 9]: 1% | Population Mitotic Cells (%) [4, 9]: 36% | Population Normal (%) [4, 9]: 87% | Population Pyknosed Nuclei (%) [4, 9]: 28% | Population Tubulin-Different-Phenotype (%) [4, 9]: 17% | Total Cell Count [4, 9]: 199 | Population Apoptotic (%) [4, 10]: 47% | Population Fragmented Nuclei (%) [4, 10]: 10% | Population Healthy Nuclei (%) [4, 10]: 63% | Population Hoechst High Intensity Objects (%) [4, 10]: 5% | Population Membrane Permeable-Phenotype (%) [4, 10]: 2% | Population Mitochondria Different-Phenotype (%) [4, 10]: 7% | Population Mitotic Cells (%) [4, 10]: 52% | Population Normal (%) [4, 10]: 94% | Population Pyknosed Nuclei (%) [4, 10]: 26% | Population Tubulin-Different-Phenotype (%) [4, 10]: 0% | Total Cell Count [4, 10]: 73 | Population Apoptotic (%) [4, 11]: 70% | Population Fragmented Nuclei (%) [4, 11]: 34% | Population Healthy Nuclei (%) [4, 11]: 34% | Population Hoechst High Intensity Objects (%) [4, 11]: 23% | Population Membrane Permeable-Phenotype (%) [4, 11]: 33% | Population Mitochondria Different-Phenotype (%) [4, 11]: 16% | Population Mitotic Cells (%) [4, 11]: 29% | Population Normal (%) [4, 11]: 76% | Population Pyknosed Nuclei (%) [4, 11]: 30% | Population Tubulin-Different-Phenotype (%) [4, 11]: 77% | Total Cell Count [4, 11]: 135 | Population Apoptotic (%) [4, 12]: 36% | Population Fragmented Nuclei (%) [4, 12]: 18% | Population Healthy Nuclei (%) [4, 12]: 39% | Population Hoechst High Intensity Objects (%) [4, 12]: 5% | Population Mitochondria Different-Phenotype (%) [4, 12]: 59% | Population Mitotic Cells (%) [4, 12]: 63% | Population Normal (%) [4, 12]: 94% | Population Pyknosed Nuclei (%) [4, 12]: 41% | Population Tubulin-Different-Phenotype (%) [4, 12]: 83% | Total Cell Count [4, 12]: 69 | Population Apoptotic (%) [4, 13]: 64% | Population Fragmented Nuclei (%) [4, 13]: 30% | Population Healthy Nuclei (%) [4, 13]: 46% | Population Hoechst High Intensity Objects (%) [4, 13]: 14% | Population Membrane Permeable-Phenotype (%) [4, 13]: 18% | Population Mitochondria Different-Phenotype (%) [4, 13]: 5% | Population Mitotic Cells (%) [4, 13]: 35% | Population Normal (%) [4, 13]: 85% | Population Pyknosed Nuclei (%) [4, 13]: 22% | Population Tubulin-Different-Phenotype (%) [4, 13]: 30% | Total Cell Count [4, 13]: 189 | Population Apoptotic (%) [4, 14]: 75% | Population Fragmented Nuclei (%) [4, 14]: 14% | Population Healthy Nuclei (%) [4, 14]: 69% | Population Hoechst High Intensity Objects (%) [4, 14]: 6% | Population Membrane Permeable-Phenotype (%) [4, 14]: 3% | Population Mitochondria Different-Phenotype (%) [4, 14]: 3% | Population Mitotic Cells (%) [4, 14]: 25% | Population Normal (%) [4, 14]: 93% | Population Pyknosed Nuclei (%) [4, 14]: 16% | Population Tubulin-Different-Phenotype (%) [4, 14]: 1% | Total Cell Count [4, 14]: 73 | Population Apoptotic (%) [4, 15]: 66% | Population Fragmented Nuclei (%) [4, 15]: 32% | Population Healthy Nuclei (%) [4, 15]: 32% | Population Hoechst High Intensity Objects (%) [4, 15]: 32% | Population Membrane Permeable-Phenotype (%) [4, 15]: 37% | Population Mitochondria Different-Phenotype (%) [4, 15]: 12% | Population Mitotic Cells (%) [4, 15]: 33% | Population Normal (%) [4, 15]: 67% | Population Pyknosed Nuclei (%) [4, 15]: 36% | Population Tubulin-Different-Phenotype (%) [4, 15]: 70% | Total Cell Count [4, 15]: 111 | Population Apoptotic (%) [4, 16]: 50% | Population Fragmented Nuclei (%) [4, 16]: 28% | Population Healthy Nuclei (%) [4, 16]: 24% | Population Hoechst High Intensity Objects (%) [4, 16]: 4% | Population Membrane Permeable-Phenotype (%) [4, 16]: 44% | Population Mitochondria Different-Phenotype (%) [4, 16]: 75% | Population Mitotic Cells (%) [4, 16]: 49% | Population Normal (%) [4, 16]: 95% | Population Pyknosed Nuclei (%) [4, 16]: 47% | Population Tubulin-Different-Phenotype (%) [4, 16]: 89% | Total Cell Count [4, 16]: 80 | Population Apoptotic (%) [4, 17]: 33% | Population Fragmented Nuclei (%) [4, 17]: 33% | Population Healthy Nuclei (%) [4, 17]: 53% | Population Membrane Permeable-Phenotype (%) [4, 17]: 20% | Population Mitochondria Different-Phenotype (%) [4, 17]: 5% | Population Mitotic Cells (%) [4, 17]: 66% | Population Pyknosed Nuclei (%) [4, 17]: 12% | Population Tubulin-Different-Phenotype (%) [4, 17]: 22% | Total Cell Count [4, 17]: 163 | Population Apoptotic (%) [4, 18]: 60% | Population Fragmented Nuclei (%) [4, 18]: 32% | Population Healthy Nuclei (%) [4, 18]: 62% | Population Hoechst High Intensity Objects (%) [4, 18]: 14% | Population Membrane Permeable-Phenotype (%) [4, 18]: 34% | Population Mitochondria Different-Phenotype (%) [4, 18]: 8% | Population Mitotic Cells (%) [4, 18]: 40% | Population Normal (%) [4, 18]: 85% | Population Pyknosed Nuclei (%) [4, 18]: 4% | Population Tubulin-Different-Phenotype (%) [4, 18]: 47% | Total Cell Count [4, 18]: 129 | Population Apoptotic (%) [4, 19]: 46% | Population Fragmented Nuclei (%) [4, 19]: 35% | Population Healthy Nuclei (%) [4, 19]: 43% | Population Hoechst High Intensity Objects (%) [4, 19]: 33% | Population Membrane Permeable-Phenotype (%) [4, 19]: 34% | Population Mitochondria Different-Phenotype (%) [4, 19]: 12% | Population Mitotic Cells (%) [4, 19]: 53% | Population Normal (%) [4, 19]: 66% | Population Pyknosed Nuclei (%) [4, 19]: 20% | Population Tubulin-Different-Phenotype (%) [4, 19]: 68% | Total Cell Count [4, 19]: 110 | Population Apoptotic (%) [4, 20]: 78% | Population Fragmented Nuclei (%) [4, 20]: 36% | Population Healthy Nuclei (%) [4, 20]: 42% | Population Hoechst High Intensity Objects (%) [4, 20]: 40% | Population Membrane Permeable-Phenotype (%) [4, 20]: 20% | Population Mitochondria Different-Phenotype (%) [4, 20]: 24% | Population Mitotic Cells (%) [4, 20]: 21% | Population Normal (%) [4, 20]: 59% | Population Tubulin-Different-Phenotype (%) [4, 20]: 58% | Total Cell Count [4, 20]: 114
